High-throughput results: PubChem, several laboratories
An excerpt weighted towards active compounds, which were near 12% of everything screened.
Lmaj promast: inhibitors of Leishmania major promastigote growth | actives 9% (n = 200,000) | Leishmania major promastigotes, resazurin fluorescence viability | inhibition, % at 10 µM; in the data active = inhibition above about 50%;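 note: promastigotes grown with compound for 44 hours at 28 °C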
Dynein cargo inh: blocks dynein driven cargo transport along microtubules. z-score, hits read low. actives 0.47% (n = 220,000). 3617.4 mouse cells, GR-EGFP nuclear translocation imaging; test concentration mostly 20 µM; stimulated with dexamethasone, 1 µM; active compounds read low;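 active = plate z-score of nuclear minus cytoplasmic receptor signal below a set negative limit, without overly bright fluorescence or cell loss, cut at about -3.5 in these data, passing the limit was not always enough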;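 note: z-score of nuclear minus cytoplasmic ring GR-EGFP intensity difference per well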
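Buffer or medium: tet-free, stripped-serum medium; reagent: dexamethasone at 1.0 µM final, 30 min; incubation: 48 h induction, 1 h compound, 30 min dex at 37 °C; measured by: formaldehyde fixation, Hoechst nuclear stain, 10x automated fluorescence imaging; read-out: nuclear-to-cytoplasmic GR-EGFP distribution per well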
CHOP inhibitor: CHOP inhibition in unfolded protein response; AID 2732; inhibition, % at 10 µM; CHO-K1 CHOP-promoter luciferase, tunicamycin-induced, 15-18 h; actives 3.8% (n = 220,000);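 active = compounds that reduced the stress-induced luciferase reporter signal by more than about 70% of percent inhibition, limit read from the data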;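 note: 0% = tunicamycin plus vehicle and 100% = wells without tunicamycin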
Autophagy mod: alters autophagy in cells. MEF GFP-LC3 puncta imaging; test concentration mostly 10 µM. calls only at 10 µM (by protocol). actives 0.98% (n = 190,000). AID 463193;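 active = percentage of spot-positive cells more than 3 SD above its plate mean, without a fluorescence outlier flag or 80% toxicity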;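 note: spot-positive cell cutoff set from DMSO-treated cells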
MT stabilizer: microtubule stabilizers in HeLa cells. HeLa tubulin immunostaining HCS, 24 h; share of cells brighter than vehicle mean+2SD. % tubulin-high responders, % at 10 µM. actives 0.83% (n = 200,000);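 active = plate Z-score above 3 for both tubulin-high and condensed-nucleus cell shares, with cell loss under 80%, at 10 µM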;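 note: anti alpha tubulin signal scored within the nucleus-defined area of each cell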
bCat nuc transl: beta-catenin nuclear translocation modulation; actives 0.3% (n = 190,000); nuclear translocation activity, % at 5 µM; HeLa beta-catenin nuclear translocation, immunofluorescence imaging;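 active = nuclear translocation activity above 50% at 5 µM, with a well cell count of 50 or more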;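 note: per-cell ratio of nuclear to cytoplasmic median beta-catenin stain intensity; plate controls were DMSO negative control for no effect and GSK-3 inhibitor IX positive control for full effect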
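Assay system: human HeLa cells, native beta-catenin; doses: 5 µM primary, 0.02–20 µM confirmation; incubation: compound treatment 24 h, 37°C, 5% CO2; technique: fluorescence imaging of beta-catenin antibody stain plus DAPI; measure: % activation, nuclear-to-cytoplasmic median beta-catenin signal ratio per cell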
Numbers without * were called inactive; i = inactive; . = no result shown; + = active, no number.

SMILES	Lmaj promast	Dynein cargo inh	CHOP inhibitor	Autophagy mod	MT stabilizer	bCat nuc transl
COC(=O)c1ccc2c(c1)N(Cc1cc(C)ccc1C)C(=O)c1ccccc1S2=O (centres undefined)	-4	-0.42	1	i	4	1
Cc1ccc(-c2nnc(SCc3ccc(C#N)cc3)n2Cc2ccco2)cc1	66*	-0.62	-8	i	4	0
COc1ccccc1CN(Cc1nc2ccccc2c(=O)[nH]1)C(=O)Nc1cccc(C)c1	86*	0.039	48	i	1	.
COC(=O)c1cc2sccc2n1CC(=O)Nc1cccc(SC)c1	-3	-0.35	85*	i	3	-2
O=C(Nc1cccc2nsnc12)c1cccnc1	78*	0.78	-4	i	4	.
Cc1ccc(S(=O)(=O)CC(=O)c2ccc([N+](=O)[O-])cc2)cc1	.	-0.2	2	.	.	1
O=C(c1ccccc1)c1ccc(N2CCCC2)cc1	34	0.8	23	i	3	-2
COc1ccc(Cl)cc1NC(=O)CN1CCC(n2nnc3cc(F)ccc32)CC1	1	-0.028	64	i	2	-4
COc1ccc(C(=O)NC(C(=O)NCC(=O)Nc2c(C)cccc2C)C(C)C)cc1 (centres undefined)	67*	0.49	18	i	2	0
COc1ccc(-c2[nH]ncc2CN(C)CC2CCCCO2)cc1F (centres undefined)	-1	0.035	7	+	.	1
COc1cc(/C=N/NC(=O)c2cccc([N+](=O)[O-])c2)ccc1OCc1ccccc1	-5	0.0081	-5	i	3	-5
COc1cc2c3nnc(-c4ccc(F)cc4)c-3cn(Cc3ccccc3F)c2cc1OC	-4	0.23	88*	+	3	0
NC(N)=NS(=O)(=O)c1ccc(NC(=S)NC(=O)c2sc3ccccc3c2Cl)cc1	-2	-0.0066	8	i	5	1
Cc1oc(-c2ccc(Cl)cc2)nc1CN1CCC(C(=O)N2CCc3ccccc3C2)CC1	32	0.5	91*	i	4	.
CCS(=O)(=O)NCC(c1cccnc1)N1CCN(c2ccc(F)cc2)CC1 (centres undefined)	69*	2.3	-1	i	3	-2
CC(C)c1nc(SCC(=O)NCc2ccccc2)n[nH]1	-2	-0.99	19	i	3	-9
O=C(Nc1nc(-c2ccccc2)cs1)C1COc2ccccc2O1 (centres undefined)	3	-0.44	28	i	1	4
CC(=O)N1CCN(CC(=O)Nc2c(Cl)ccc(C)c2Cl)CC1	-1	-0.38	-1	i	3	2
Cc1ccc(/C=N/NC(=O)c2csc3c2CCCC3)cc1	-1	0.14	7	+	20*	43
COC(=O)Cc1cc(=O)n2[nH]c(C(F)(F)F)nc2n1	-4	-0.44	6	i	3	-1
Cc1ccc(-c2nc(N)sc2CC(=O)OCC(=O)NCCC(C)C)cc1	60*	0.62	18	i	4	-2
COc1cc(CNCCO)cc(Cl)c1OCc1ccc(Cl)cc1Cl	100*	7.2	95*	+	30	7
CN(CCCN1CCOCC1)Cc1cn(C)nc1-c1ccccc1F	-1	-0.12	1	i	4	0
O=C(Cc1ccc(Cl)cc1)Nc1ccc(Br)cc1	-7	0.35	34	i	4	0
Fc1ccccc1-c1ccc(/C=N/Nc2nc3ccccc3[nH]2)o1	97*	-0.64	13	i	4	0
SMILES	Lmaj promast	Dynein cargo inh	CHOP inhibitor	Autophagy mod	MT stabilizer	bCat nuc transl
COC(=O)c1c(NC(=O)CN2CCC3(O)CCCCC3C2c2ccc(F)cc2)sc(C)c1C (centres undefined)	77*	-0.053	14	i	4	-1
O=[N+]([O-])c1cc(/C=N/Nc2nc(N3CCOCC3)nc(N3CCOCC3)n2)ccc1Cl	-1	-0.71	-8	i	6	-2
NC1=NS(=O)(=O)NC1c1cccc(Cl)c1 (centres undefined)	-4	1.9	28	i	3	2
CCOc1ccc(NC(=O)Cn2nnc3c(cnn3-c3ccc(F)cc3)c2=O)cc1	-8	0.74	72*	i	2	0
COc1ccc(C(=O)NC(NC(=O)c2ccc(OC)c(OC)c2)c2ccccc2F)cc1OC	-3	0.6	-10	i	2	-3
CCN1CCN(CCCN(Cc2ccco2)C(=S)Nc2ccc(Cl)cc2)CC1	15	0.47	21	i	4	0
